Data reported in ChEMBL document CHEMBL1144120, “In vitro evaluation of antifungal properties of phenylpropanoids and related compounds acting against dermatophytes” (1999).
Converted amounts (≈) assume the structure as drawn. The source made the active and inactive calls. The calls are words filed in the database; no cut-off is given here.

Columns and labels:
[1] = test system: Trichophyton mentagrophytes; experiment: Antifungal activity against Trichophyton mentagrophytes ATCC 9972 up to 50 ug/mL by agar dilution method; assay type: functional, organism-based
In short: (§1)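 Dermatophytes were tested by agar dilution on Sabouraud chloramphenicol agar in 96-well plates. DMSO stock solutions were serially two-fold diluted into the medium to give final concentrations of 0.10–50 µg/mL, with DMSO not exceeding 2%. Each well received 5 µL of spore suspension.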

[2] = test system: Trichophyton rubrum; experiment: Antifungal activity against Trichophyton rubrum C 113 up to 50 ug/mL by agar dilution method; assay type: functional, organism-based; in short: as §1
[3] = test system: Epidermophyton floccosum; experiment: Antifungal activity against Epidermophyton floccosum C 114 up to 50 ug/mL by agar dilution method; assay type: functional, organism-based; in short: as §1
[4] = test system: Nannizzia gypsea; experiment: Antifungal activity against Microsporum gypseum C 115 by agar dilution method; assay type: functional; in short: as §1
[5] = test system: Trichophyton mentagrophytes; experiment: Antifungal activity against Trichophyton mentagrophytes ATCC by agar dilution method; assay type: functional; in short: as §1
[6] = test system: Trichophyton rubrum; experiment: Antifungal activity against Trichophyton rubrum C 113 by agar dilution method; assay type: functional; in short: as §1
[7] = test system: Epidermophyton floccosum; experiment: Antifungal activity against Epidermophyton floccosum C 114 by agar dilution method; assay type: functional; in short: as §1
[8] = test system: Candida albicans; experiment: Antifungal activity against Candida albicans ATCC 10231 by agar dilution method; assay type: functional, organism-based
In short: (§2)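 Sabouraud chloramphenicol agar dilution in 96-well plates. Strains were grown on Sabouraud chloramphenicol agar slants for 48 h at 30 °C and suspended in sterile distilled water, adjusted to 10^6 viable cells/mL. DMSO stocks were serially two-fold diluted into the agar to give 0.10–50 µg/mL, with DMSO ≤2% final. 5 µL inoculum per well; incubated 24, 48 or 72 h at 30 °C per control growth; MIC recorded.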

[9] = test system: Saccharomyces cerevisiae; experiment: Antifungal activity against Saccharomyces cerevisiae ATCC 9763 by agar dilution method; assay type: functional, organism-based; in short: as §2
[10] = test system: Cryptococcus neoformans; experiment: Antifungal activity against Cryptococcus neoformans ATCC 32264 by agar dilution method; assay type: functional, organism-based; in short: as §2
[11] = test system: Aspergillus flavus; experiment: Antifungal activity against Aspergillus flavus ATCC 9170 by agar dilution method; assay type: functional, organism-based; in short: as §2
[12] = test system: Aspergillus fumigatus; experiment: Antifungal activity against Aspergillus fumigatus ATCC 26934 by agar dilution method; assay type: functional, organism-based; in short: as §2
[13] = test system: Aspergillus niger; experiment: Antifungal activity against Aspergillus niger ATCC 9029 by agar dilution method; assay type: functional, organism-based; in short: as §2
[14] = test system: Microsporum canis; experiment: Antifungal activity against Microsporum canis C 112 by agar dilution method; assay type: functional; in short: as §1
[15] = test system: Microsporum canis; experiment: Antifungal activity against Microsporum canis C 112 up to 50 ug/mL by agar dilution method; assay type: functional, organism-based; in short: as §1
[16] = test system: Nannizzia gypsea; experiment: Antifungal activity against Microsporum gypseum C 115 up to 50 ug/mL by agar dilution method; assay type: functional, organism-based; in short: as §1

Compound | MIC [4] | MIC [5] | MIC [6] | MIC [7] | MIC [14] | Activity [1] | Activity [2] | Activity [3] | Activity [8] | Activity [9] | Activity [10] | Activity [11] | Activity [12] | Activity [13] | Activity [15] | Activity [16]
CCC(=O)c1ccc(OC)c(OC)c1 | > 50 µg/mL | > 50 µg/mL | > 50 µg/mL | 50 µg/mL (≈ 257 µM) | > 50 µg/mL | inactive | inactive | inactive | inactive | inactive | inactive | inactive | inactive | inactive | inactive | inactive
CCC(O)c1cc(OC)c(OC)c(OC)c1 (stereo not given) | > 50 µg/mL | > 50 µg/mL | > 50 µg/mL | 50 µg/mL (≈ 221 µM) | 50 µg/mL (≈ 221 µM) | inactive | inactive | inactive | inactive | inactive | inactive | inactive | inactive | inactive | inactive | inactive
C/C=C\c1ccc(O)c(OC)c1 [ISOEUGENOL] | > 50 µg/mL | > 50 µg/mL | > 50 µg/mL | > 50 µg/mL | > 50 µg/mL | inactive | inactive | inactive | inactive | inactive | inactive | inactive | inactive | inactive | inactive | inactive
CCC(=O)c1ccc2c(c1)OCO2 | > 50 µg/mL | > 50 µg/mL | > 50 µg/mL | 40 µg/mL (≈ 224 µM) | > 50 µg/mL | inactive | inactive | inactive | inactive | inactive | inactive | inactive | inactive | inactive | inactive | inactive
C=CCc1ccc(OC)c(OC)c1 [METHYLEUGENOL] | > 50 µg/mL | > 50 µg/mL | > 50 µg/mL | > 50 µg/mL | > 50 µg/mL | inactive | inactive | inactive | inactive | inactive | inactive | inactive | inactive | inactive | inactive | inactive
CC(Cl)C(=O)c1ccccc1 (stereo not given) | 20 µg/mL (≈ 119 µM) | 10 µg/mL (≈ 59.3 µM) | 12.5 µg/mL (≈ 74.1 µM) | 15 µg/mL (≈ 89 µM) | 6.25 µg/mL (≈ 37.1 µM) | inactive | inactive | inactive | inactive | inactive | inactive | inactive | inactive | inactive | inactive | inactive
CC(C)C(=O)c1ccc2ccccc2c1 | 25 µg/mL (≈ 126 µM) | 25 µg/mL (≈ 126 µM) | > 50 µg/mL | 40 µg/mL (≈ 202 µM) | 40 µg/mL (≈ 202 µM) | inactive | inactive | inactive | inactive | inactive | inactive | inactive | inactive | inactive | inactive | inactive

Further lines, with some results ahead:

MIC [4] | MIC [5] | MIC [6] | MIC [7] | MIC [14] | Compound | Activity [1] | Activity [2] | Activity [3] | Activity [8] | Activity [9] | Activity [10] | Activity [11] | Activity [12] | Activity [13] | Activity [15] | Activity [16]
12.5 µg/mL (≈ 48.3 µM) | 15 µg/mL (≈ 58 µM) | 10 µg/mL (≈ 38.7 µM) | 0.5 µg/mL (≈ 1.93 µM) | 6.25 µg/mL (≈ 24.2 µM) | COc1cc(C(=O)C(C)Cl)cc(OC)c1OC (stereo not given) | inactive | inactive | inactive | inactive | inactive | inactive | inactive | inactive | inactive | inactive | inactive
> 50 µg/mL | > 50 µg/mL | > 50 µg/mL | 50 µg/mL (≈ 255 µM) | > 50 µg/mL | CCC(O)c1ccc(OC)c(OC)c1 (stereo not given) | inactive | inactive | inactive | inactive | inactive | inactive | inactive | inactive | inactive | inactive | inactive
> 50 µg/mL | > 50 µg/mL | > 50 µg/mL | 50 µg/mL (≈ 308 µM) | > 50 µg/mL | CC(C)(C)C(=O)c1ccccc1 | inactive | inactive | inactive | inactive | inactive | inactive | inactive | inactive | inactive | inactive | inactive
> 50 µg/mL | > 50 µg/mL | > 50 µg/mL | > 50 µg/mL | > 50 µg/mL | C=CCc1cc(OC)c(OC)c(OC)c1 | inactive | inactive | inactive | inactive | inactive | inactive | inactive | inactive | inactive | inactive | inactive
> 50 µg/mL | > 50 µg/mL | > 50 µg/mL | > 50 µg/mL | > 50 µg/mL | COc1ccc(C(O)C(C)C)cc1OC (stereo not given) | inactive | inactive | inactive | inactive | inactive | inactive | inactive | inactive | inactive | inactive | inactive
> 50 µg/mL | > 50 µg/mL | > 50 µg/mL | 50 µg/mL (≈ 182 µM) | > 50 µg/mL | COc1ccc([C@H](O)[C@H](C)Br)cc1OC | inactive | inactive | inactive | inactive | inactive | inactive | inactive | inactive | inactive | inactive | inactive
40 µg/mL (≈ 217 µM) | 25 µg/mL (≈ 136 µM) | 40 µg/mL (≈ 217 µM) | 40 µg/mL (≈ 217 µM) | 50 µg/mL (≈ 271 µM) | CCC(=O)c1ccc2ccccc2c1 | inactive | inactive | inactive | inactive | inactive | inactive | inactive | inactive | inactive | inactive | inactive
> 50 µg/mL | > 50 µg/mL | 50 µg/mL (≈ 240 µM) | 50 µg/mL (≈ 240 µM) | > 50 µg/mL | COc1ccc(C(=O)C(C)C)cc1OC | inactive | inactive | inactive | inactive | inactive | inactive | inactive | inactive | inactive | inactive | inactive
